Laboratory results as given in ChEMBL document CHEMBL1129625, “11-substituted (R)-aporphines: synthesis, pharmacology, and modeling of D2A and 5-HT1A receptor interactions” (J Med Chem, 1996).

What was measured:
D(1A) dopamine receptor [1] = target: T1, D(1A) dopamine receptor (Rattus norvegicus, UniProt P18901); test: Affinity for dopamine receptor D1 binding measured by competition against [3H]-SCH- 23390 to rat striatal membrane; design: species or system Striatum
How it was run: (§1)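 Radioligand displacement analysed with a one-site model. D1 sites come from rat striatum and are labelled with [3H]SCH23390. D2A is the cloned human receptor expressed in Ltk- cells and labelled with [3H]raclopride. Ki is the mean ± standard error of n = 2–3 experiments.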

[2] = target: T2, 5-hydroxytryptamine receptor 1A (Rattus norvegicus, UniProt P19327); test: In vitro displacement of [3H]8-OH-DPAT binding to rat hippocampal 5-hydroxytryptamine 1A receptor; assay type: tissue-based, Hippocampus
T2 sequence (P19327 whole entry): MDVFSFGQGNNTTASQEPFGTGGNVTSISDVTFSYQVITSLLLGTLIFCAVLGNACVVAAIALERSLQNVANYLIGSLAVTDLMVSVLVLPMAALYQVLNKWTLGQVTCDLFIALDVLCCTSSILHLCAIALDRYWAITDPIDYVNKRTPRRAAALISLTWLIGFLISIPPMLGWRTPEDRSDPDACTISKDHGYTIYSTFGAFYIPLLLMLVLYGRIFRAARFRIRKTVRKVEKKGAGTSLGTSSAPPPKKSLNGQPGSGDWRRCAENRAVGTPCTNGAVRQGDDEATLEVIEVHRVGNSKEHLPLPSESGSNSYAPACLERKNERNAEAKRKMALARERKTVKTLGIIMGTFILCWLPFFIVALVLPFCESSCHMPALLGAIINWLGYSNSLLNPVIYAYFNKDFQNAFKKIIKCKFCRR

D(2) dopamine receptor [3] = target: T3, D(2) dopamine receptor (Homo sapiens, UniProt P14416); test: Displacement of [3H]raclopride from human Dopamine receptor D2A
T3 sequence (P14416 whole entry): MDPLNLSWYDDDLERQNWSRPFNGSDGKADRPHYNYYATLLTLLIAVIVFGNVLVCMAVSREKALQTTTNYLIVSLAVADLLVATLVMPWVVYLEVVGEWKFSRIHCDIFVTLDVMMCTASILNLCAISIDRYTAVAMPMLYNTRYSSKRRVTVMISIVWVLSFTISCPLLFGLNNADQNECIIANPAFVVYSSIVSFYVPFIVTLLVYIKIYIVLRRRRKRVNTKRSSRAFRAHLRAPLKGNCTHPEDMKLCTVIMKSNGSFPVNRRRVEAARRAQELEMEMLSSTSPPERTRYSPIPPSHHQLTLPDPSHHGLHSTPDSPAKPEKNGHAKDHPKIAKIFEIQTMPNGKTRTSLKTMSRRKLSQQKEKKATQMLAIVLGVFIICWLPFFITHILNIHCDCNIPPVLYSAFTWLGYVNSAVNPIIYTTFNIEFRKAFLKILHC

D(1A) dopamine receptor [4] = target: T1, D(1A) dopamine receptor
Rattus norvegicus [5] = test: In vivo accumulation of 5HTP in percent of saline control was determined in cortex of reserpine pretreated rat at a dose of 3.3 uM/kg; assay type: functional
How it was run: (§2)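 Rats get reserpine 5 mg/kg sc 18–20 h beforehand. A single dose of test drug is given. NSD1015 (117 mg/kg sc) is injected 30 min after drug to block decarboxylase. 5-HTP or DOPA accumulation is measured in limbic forebrain, striatum and cortex and expressed as percent of saline controls, mean ± SEM, n = 2–4. Statistics use one-way ANOVA with Fisher's PLSD.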

Rattus norvegicus [6] = test: In vivo accumulation of DOPA in percent of saline control was determined in cortex of reserpine pretreated rat at a dose of 3.3 uM/kg; assay type: functional; how it was run: as §2
Rattus norvegicus [7] = test: In vivo accumulation of DOPA in percent of saline control was determined in striatum of reserpine pretreated rat at a dose of 3.3 uM/kg; assay type: functional; how it was run: as §2
Rattus norvegicus [8] = test: In vivo accumulation of 5HTP in percent of saline control was determined in limbic forebrain of reserpine pretreated rat at a dose of 3.3 uM/kg; assay type: functional; how it was run: as §2
Rattus norvegicus [9] = test: In vivo accumulation of 5HTP in percent of saline control was determined in striatum of reserpine pretreated rat at a dose of 3.3 uM/kg; assay type: functional; how it was run: as §2
Rattus norvegicus [10] = test: In vivo accumulation of DOPA in percent of saline control was determined in limbic forebrain of reserpine pretreated rat at a dose of 3.3 uM/kg; assay type: functional; how it was run: as §2
D(2) dopamine receptor [11] = target: T3, D(2) dopamine receptor; test: Displacement of [3H]-raclopride fromd human Dopamine receptor D2A expressed in LtK- cells; assay type: cell-based; how it was run: as §1
Rattus norvegicus [12] = test: In vivo accumulation of DOPA in percent of saline control was determined in cortex of reserpine pretreated rat at a dose of 30 uM/kg; assay type: functional; how it was run: as §2
Rattus norvegicus [13] = test: In vivo accumulation of 5HTP in percent of saline control was determined in limbic forebrain of reserpine pretreated rat at a dose of 30 uM/kg; assay type: functional; how it was run: as §2
Rattus norvegicus [14] = test: In vivo accumulation of DOPA in percent of saline control was determined in striatum of reserpine pretreated rat at a dose of 30 uM/kg; assay type: functional; how it was run: as §2
Rattus norvegicus [15] = test: In vivo accumulation of 5HTP in percent of saline control was determined in cortex of reserpine pretreated rat at a dose of 30 uM/kg; assay type: functional; how it was run: as §2
Rattus norvegicus [16] = test: In vivo accumulation of 5HTP in percent of saline control was determined in striatum of reserpine pretreated rat at a dose of 30 uM/kg; assay type: functional; how it was run: as §2
Rattus norvegicus [17] = test: In vivo accumulation of DOPA in percent of saline control was determined in limbic forebrain of reserpine pretreated rat at a dose of 30 uM/kg; assay type: functional; how it was run: as §2
Rattus norvegicus [18] = test: In vivo accumulation of DOPA in percent of saline control was determined in striatum of reserpine pretreated rat at dose of 3.5 uM/kg; assay type: functional; how it was run: as §2
Rattus norvegicus [19] = test: In vivo accumulation of 5HTP in percent of saline control was determined in striatum of reserpine pretreated rat at dose of 3.5 uM/kg; assay type: functional; how it was run: as §2
Rattus norvegicus [20] = test: In vivo accumulation of 5HTP in percent of saline control was determined in cortex of reserpine pretreated rat at dose of 3.5 uM/kg; assay type: functional; how it was run: as §2
Rattus norvegicus [21] = test: In vivo accumulation of 5HTP in percent of saline control was determined in limbic forebrain of reserpine pretreated rat at dose of 3.5 uM/kg; assay type: functional; how it was run: as §2
Rattus norvegicus [22] = test: In vivo accumulation of DOPA in percent of saline control was determined in cortex of reserpine pretreated rat at dose of 3.5 uM/kg; assay type: functional; how it was run: as §2
Rattus norvegicus [23] = test: In vivo accumulation of DOPA in percent of saline control was determined in limbic forebrain of reserpine pretreated rat at dose of 3.5 uM/kg; assay type: functional; how it was run: as §2
Rattus norvegicus [24] = test: In vivo accumulation of 5HTP in percent of saline control was determined in cortex of reserpine pretreated rat at a dose of 2.9 uM/kg; assay type: functional
How it was run: (§3)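 Reserpine 5 mg/kg sc given 18–20 h before. Single test dose given; 30 min later decarboxylase inhibited with NSD1015 (117 mg/kg sc). 5-HTP or DOPA accumulation measured in limbic forebrain, striatum and cortex, expressed as percent of saline controls (mean ± SEM, n = 2–4). Saline-control DOPA levels given in ng/g tissue. One-way ANOVA with Fischer's PLSD, p < 0.05.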

Rattus norvegicus [25] = test: In vivo accumulation of DOPA in percent of saline control was determined in limbic forebrain of reserpine pretreated rat at a dose of 2.9 uM/kg; assay type: functional; how it was run: as §3
Rattus norvegicus [26] = test: In vivo accumulation of DOPA in percent of saline control was determined in cortex of reserpine pretreated rat at a dose of 2.9 uM/kg; assay type: functional; how it was run: as §3
Rattus norvegicus [27] = test: In vivo accumulation of 5HTP in percent of saline control was determined in limbic forebrain of reserpine pretreated rat at a dose of 2.9 uM/kg; assay type: functional; how it was run: as §3
Rattus norvegicus [28] = test: In vivo accumulation of DOPA in percent of saline control was determined in striatum of reserpine pretreated rat at a dose of 2.9 uM/kg; assay type: functional; how it was run: as §3
Rattus norvegicus [29] = test: In vivo accumulation of 5HTP in percent of saline control was determined in striatum of reserpine pretreated rat at a dose of 2.9 uM/kg; assay type: functional; how it was run: as §3
Rattus norvegicus [30] = test: In vivo accumulation of 5HTP in percent of saline control was determined in cortex of reserpine pretreated rat at dose of 3.2 uM/kg; assay type: functional; how it was run: as §2
Rattus norvegicus [31] = test: In vivo accumulation of DOPA in percent of saline control was determined in limbic forebrain of reserpine pretreated rat at dose of 3.2 uM/kg; assay type: functional; how it was run: as §2
Rattus norvegicus [32] = test: In vivo accumulation of DOPA in percent of saline control was determined in cortex of reserpine pretreated rat at dose of 3.2 uM/kg; assay type: functional; how it was run: as §2
Rattus norvegicus [33] = test: In vivo accumulation of 5HTP in percent of saline control was determined in striatum of reserpine pretreated rat at dose of 3.2 uM/kg; assay type: functional; how it was run: as §2
Rattus norvegicus [34] = test: In vivo accumulation of 5HTP in percent of saline control was determined in limbic forebrain of reserpine pretreated rat at dose of 3.2 uM/kg; assay type: functional; how it was run: as §2
Rattus norvegicus [35] = test: In vivo accumulation of DOPA in percent of saline control was determined in striatum of reserpine pretreated rat at dose of 3.2 uM/kg; assay type: functional; how it was run: as §2
Rattus norvegicus [36] = test: In vivo accumulation of DOPA in percent of saline control was determined in limbic forebrain of reserpine pretreated rat at a dose of 3.7 uM/kg; assay type: functional; how it was run: as §2
Rattus norvegicus [37] = test: In vivo accumulation of 5HTP in percent of saline control was determined in cortex of reserpine pretreated rat at a dose of 3.7 uM/kg; assay type: functional; how it was run: as §2
Rattus norvegicus [38] = test: In vivo accumulation of DOPA in percent of saline control was determined in cortex of reserpine pretreated rat at a dose of 3.7 uM/kg; assay type: functional; how it was run: as §2
Rattus norvegicus [39] = test: In vivo accumulation of 5HTP in percent of saline control was determined in striatum of reserpine pretreated rat at a dose of 3.7 uM/kg; assay type: functional; how it was run: as §2
Rattus norvegicus [40] = test: In vivo accumulation of 5HTP in percent of saline control was determined in limbic forebrain of reserpine pretreated rat at a dose of 3.7 uM/kg; assay type: functional; how it was run: as §2
Rattus norvegicus [41] = test: In vivo accumulation of DOPA in percent of saline control was determined in striatum of reserpine pretreated rat at a dose of 3.7 uM/kg; assay type: functional; how it was run: as §2

T1 sequence (P18901 whole entry): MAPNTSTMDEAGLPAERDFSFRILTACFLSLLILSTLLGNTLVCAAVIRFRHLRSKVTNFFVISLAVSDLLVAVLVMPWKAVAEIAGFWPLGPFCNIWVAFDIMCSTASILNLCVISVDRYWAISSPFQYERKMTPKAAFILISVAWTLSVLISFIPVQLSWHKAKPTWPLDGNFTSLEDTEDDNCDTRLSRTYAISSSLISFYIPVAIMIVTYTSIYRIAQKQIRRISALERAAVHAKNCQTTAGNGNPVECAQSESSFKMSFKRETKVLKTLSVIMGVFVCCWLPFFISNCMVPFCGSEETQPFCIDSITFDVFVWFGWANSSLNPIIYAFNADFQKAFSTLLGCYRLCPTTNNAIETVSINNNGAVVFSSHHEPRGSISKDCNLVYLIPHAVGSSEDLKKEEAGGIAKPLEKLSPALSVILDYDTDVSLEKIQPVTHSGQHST

Structure (SMILES)	Ki [2] [nM]	Ki (D(2) dopamine receptor [3]) [nM]	Ki (D(1A) dopamine receptor [4]) [nM]	Ki (D(2) dopamine receptor [11]) [nM]	other results
COc1cccc2c1-c1cccc3c1[C@@H](C2)N(C(C)C)CC3	375	1000			Ki (D(1A) dopamine receptor [1]): > 10000 nM
CN1CCc2cccc3c2[C@H]1Cc1cccc(C#N)c1-3	41.1	183	279		
COc1cccc2c1-c1cccc3c1[C@@H](C2)N(C)CC3	5.1	551	606		
CCc1cccc2c1-c1cccc3c1[C@@H](C2)N(C)CC3	4.5	79.2	270		Accumulation (Rattus norvegicus [5]): 104; Accumulation (Rattus norvegicus [6]): 100; Accumulation (Rattus norvegicus [7]): 92; Accumulation (Rattus norvegicus [8]): 83; Accumulation (Rattus norvegicus [9]): 95; Accumulation (Rattus norvegicus [10]): 87
COc1cccc2c1-c1cccc3c1[C@@H](C2)NCC3	8.3		> 5000	> 1000	
CCCN1CCc2cccc3c2[C@H]1Cc1cccc(OC)c1-3	31.3		> 5000	826	Accumulation (Rattus norvegicus [12]): 82; Accumulation (Rattus norvegicus [13]): 96; Accumulation (Rattus norvegicus [14]): 43; Accumulation (Rattus norvegicus [15]): 89; Accumulation (Rattus norvegicus [16]): 87; Accumulation (Rattus norvegicus [17]): 66
Oc1cccc2c1-c1cccc3c1[C@@H](C2)N(Cc1ccccc1)CC3	> 5000		> 3000	> 1000	
COc1cccc2c1-c1cccc3c1[C@@H](C2)N(Cc1ccccc1)CC3	3220		> 10000	> 1000	
CN1CCc2cccc3c2[C@H]1Cc1cccc(O)c1-3					Accumulation (Rattus norvegicus [18]): 30; Accumulation (Rattus norvegicus [19]): 83; Accumulation (Rattus norvegicus [20]): 93; Accumulation (Rattus norvegicus [21]): 98; Accumulation (Rattus norvegicus [22]): 103; Accumulation (Rattus norvegicus [23]): 67
C=Cc1cccc2c1-c1cccc3c1[C@@H](C2)N(C)CC3	6	177			Ki (D(1A) dopamine receptor [1]): 720 nM
CN1CCc2cccc3c2[C@H]1Cc1cccc(-c2ccccc2)c1-3	1.8	233			Ki (D(1A) dopamine receptor [1]): 3630 nM; Accumulation (Rattus norvegicus [24]): 133; Accumulation (Rattus norvegicus [25]): 95; Accumulation (Rattus norvegicus [26]): 107; Accumulation (Rattus norvegicus [27]): 95; Accumulation (Rattus norvegicus [28]): 93; Accumulation (Rattus norvegicus [29]): 106
CCCN1CCc2cccc3c2[C@H]1Cc1cccc(O)c1-3					Accumulation (Rattus norvegicus [30]): 87; Accumulation (Rattus norvegicus [31]): 66; Accumulation (Rattus norvegicus [32]): 106; Accumulation (Rattus norvegicus [33]): 97; Accumulation (Rattus norvegicus [34]): 122; Accumulation (Rattus norvegicus [35]): 29
Cc1cccc2c1-c1cccc3c1[C@@H](C2)N(C)CC3	14.4	201	700		
CN1CCc2cccc3c2[C@H]1Cc1cccc(C(N)=O)c1-3	198		> 4000	> 10000	
Oc1cccc2c1-c1cccc3c1[C@@H](C2)NCC3	5.7		1100	> 1000	Accumulation (Rattus norvegicus [36]): 78; Accumulation (Rattus norvegicus [37]): 122; Accumulation (Rattus norvegicus [38]): 96; Accumulation (Rattus norvegicus [39]): 89; Accumulation (Rattus norvegicus [40]): 108; Accumulation (Rattus norvegicus [41]): 71
COc1ccccc1-c1cccc2c1-c1cccc3c1[C@@H](C2)N(C)CC3	26.9		> 3000	1330	
CC(=O)c1cccc2c1-c1cccc3c1[C@@H](C2)N(C)CC3	57.1			311	Ki (D(1A) dopamine receptor [1]): 4690 nM
CC(C)N1CCc2cccc3c2[C@H]1Cc1cccc(O)c1-3	437		> 10000	1010	
CN1CCc2cccc3c2[C@H]1Cc1cccc(OS(=O)(=O)C(F)(F)F)c1-3	7.7	195	386		
